# ABCG2 inh: blocks JC-1 efflux by human ABCG2 transporter; IgMXP3 cells, flow cytometry; inhibition, % at 6.6 µM; 0.1% of 190,000 active; AID 1325;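 active = inhibition above 80%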;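 note: 0% = DMSO and 100% = nicardipine control wells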
#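 Assay system – ABCG2 IgMXP3 and barcoded ABCB1 CCRF-Adr cell mix · Input – 3 million cells/mL in well · Reagent – JC-1 fluorescent substrate · Compound – single test compound dose, 6.6 µM final · Timing – 10 min exposure at 25 °C with rotation, no wash · Detection – flow cytometry of retained JC-1 fluorescence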
# ABCB1 block: blocks JC-1 efflux by human ABCB1 transporter; inhibition, % at 6.6 µM; CCRF-Adr cells, flow cytometry; P08183; 0.067% of 190,000 active; in the data active = inhibition above about 40%;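 note: 0% = vehicle and 100% = reference inhibitor; higher value means more JC-1 retained so stronger ABCB1 efflux block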
# Target sequence (P08183 whole entry, looked up): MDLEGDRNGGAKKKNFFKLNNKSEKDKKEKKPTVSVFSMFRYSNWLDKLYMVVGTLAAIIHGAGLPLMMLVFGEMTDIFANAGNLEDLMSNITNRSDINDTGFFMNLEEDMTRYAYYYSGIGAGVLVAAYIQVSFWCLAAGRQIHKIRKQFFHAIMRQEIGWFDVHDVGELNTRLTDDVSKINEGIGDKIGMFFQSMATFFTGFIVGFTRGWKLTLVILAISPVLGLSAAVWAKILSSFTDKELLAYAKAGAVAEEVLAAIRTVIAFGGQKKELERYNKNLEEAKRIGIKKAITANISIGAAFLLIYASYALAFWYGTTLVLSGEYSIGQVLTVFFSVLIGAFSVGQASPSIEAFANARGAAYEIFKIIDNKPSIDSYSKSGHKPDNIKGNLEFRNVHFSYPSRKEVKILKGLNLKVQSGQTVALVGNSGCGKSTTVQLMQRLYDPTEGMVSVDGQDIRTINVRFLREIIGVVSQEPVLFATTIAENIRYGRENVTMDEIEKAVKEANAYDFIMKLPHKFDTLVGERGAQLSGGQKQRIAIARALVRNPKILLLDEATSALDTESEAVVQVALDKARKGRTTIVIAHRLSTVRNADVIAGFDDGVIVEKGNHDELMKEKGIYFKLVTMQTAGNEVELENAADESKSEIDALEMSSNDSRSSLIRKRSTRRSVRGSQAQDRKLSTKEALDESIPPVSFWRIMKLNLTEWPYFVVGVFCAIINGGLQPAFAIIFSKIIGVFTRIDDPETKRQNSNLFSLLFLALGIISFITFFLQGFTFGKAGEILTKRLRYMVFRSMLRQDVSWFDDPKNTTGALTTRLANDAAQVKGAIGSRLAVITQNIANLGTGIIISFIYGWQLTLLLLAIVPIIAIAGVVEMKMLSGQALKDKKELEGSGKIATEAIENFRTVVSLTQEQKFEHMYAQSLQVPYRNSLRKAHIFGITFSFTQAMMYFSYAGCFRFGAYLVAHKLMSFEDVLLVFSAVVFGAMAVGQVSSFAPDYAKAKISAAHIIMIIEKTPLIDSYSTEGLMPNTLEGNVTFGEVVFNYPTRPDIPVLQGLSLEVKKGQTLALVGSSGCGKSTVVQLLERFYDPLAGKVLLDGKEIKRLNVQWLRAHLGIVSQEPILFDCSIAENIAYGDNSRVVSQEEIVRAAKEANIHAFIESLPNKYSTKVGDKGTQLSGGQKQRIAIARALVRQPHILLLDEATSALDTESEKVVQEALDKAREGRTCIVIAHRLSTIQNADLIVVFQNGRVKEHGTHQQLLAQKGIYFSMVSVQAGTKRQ
# RAM inhibit: inhibitors of the yeast RAM network | 1.8% of 190,000 active | S. cerevisiae dse1pr::URA3 reporter, 5-FOA growth OD615, 2 d; analog-sensitive cbk1-as2 kinase mutant strain | inhibition, % at 50 µM | AID 868;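 active = inhibition above a set limit, 3 SD over mean compound inhibition, cut at about 8.4% in these data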;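 note: 0% = DMSO-only wells with no growth and 100% = 10 µM 1-NA-PP1 full growth; inhibition rescues growth on 5-FOA so higher OD means more RAM inhibition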
# Arbovirus anti: antivirals against arbovirus infection. arbovirus infection cell-based antiviral screen. inhibition, % at 10 µM. 0.37% of 200,000 active; in the data active = inhibition above about 30%
# Numbers without * were called inactive; + = active, no number. Most compounds without a hit are left out; they make up all but 2.3% or so of the library.
SMILES,ABCG2 inh,ABCB1 block,RAM inhibit,Arbovirus anti
Cc1nc2ccsc2c(=O)n1-c1ccc(Cl)cc1,1,0,1,6
CCOC(=O)c1cnc(SC)nc1Nc1cccc2ccccc12,8,1,7,-6
COCCN=c1scc(-c2cccs2)n1/N=C/c1ccc(O)c(O)c1O,-2,0,9.6*,-14
O=C(OCC#CCSc1nnc(-c2ccncc2)o1)c1cccs1,1,0,1,0
CCCOc1ccc(Cn2c(=O)oc3ccc(C)cc32)cc1OC,2,1,8.6*,-3
CC(C)(C)c1ccccc1OCCOCCSc1ncccn1,6,0,1,16
O=C(O)c1cccc(N/N=C/c2sc(N3CCOCC3)nc2-c2ccccc2)c1,2,6,1,8
O=C1c2ccccc2N2C(=O)c3ccccc3[C@H]2N1c1ccccc1,2,1,2,30*
COCc1cccc(NC(=O)Cc2cccc3ccccc23)c1,17,3,2,-2
CC(=O)Nc1ccc2nc(NC(=O)COc3ccccc3Cl)sc2c1,-1,0,9.9*,10
COC(=O)CCC(=O)c1oc2ccccc2c1NC(=O)CCCN1C(=O)c2ccccc2C1=O,7,2,8.9*,-11
Cc1ccccc1Nc1nc(CSc2nnnn2-c2ccccc2)cs1,5,1,2,2
CC(C)(C)n1nnnc1C(c1cccnc1)N1CCOCC1 (stereo not drawn),2,1,0,-5
COc1ccc(CN(C(=O)CSc2nnc(-c3ccccc3C)o2)c2ccc(F)cc2)cc1,0,1,11*,-12
COc1ccc(/C=C/C=C2\NC(=S)NC2=O)cc1,-4,-1,10*,-12
CC(C)CSC1=NSC2=NC(=O)/C(=C\c3coc4ccccc4c3=O)C(=N)N12,+,134*,9.0*,52*
COc1cc(NS(=O)(=O)c2ccc(NC(=O)/C=C/c3cccc([N+](=O)[O-])c3)cc2)ncn1,3,1,8.9*,-7
COc1ccc(-c2nn(CCC(=O)O)cc2/C=C2\SC(N)=NC2=O)cc1OC,-6,-1,3,-2
CCCOc1ccc(/C=N/Nc2cccc([N+](=O)[O-])c2)c(O)c1,-3,-1,8.9*,0
O=C(Nc1nnc(SCc2ccc(F)cc2)s1)c1ccc2c(c1)C(=O)N(c1ccccc1Cl)C2=O,-4,-2,3,44*
Cc1ccc2cc3c(N)c(C(=O)Nc4c(C)[nH]c(=O)[nH]c4=O)sc3nc2c1,-8,-1,9.5*,-1
COc1cc(-c2nnc(-c3cc(OC)c(OC)c(OC)c3)o2)cc(OC)c1OC,7,0,5,6
O=C(COC(=O)Cc1ccc(S(=O)(=O)N2CCCCC2)s1)Nc1ccc2c(c1)OCO2,2,0,9.4*,4
Cc1cc(C(=O)c2ccc(Cl)cc2)c(NC(=O)CCl)s1,2,0,7,-37
O=C(COC(=O)CCc1ccc(S(=O)(=O)N2CCOCC2)cc1)Nc1ncc(C(F)(F)F)cc1Cl,4,1,1,3
SMILES,ABCG2 inh,ABCB1 block,RAM inhibit,Arbovirus anti
N#Cc1ccccc1Sc1ccccc1C(=O)OCc1nnc(-c2ccccc2)o1,31,2,10*,4
COc1ccc(O)c(-c2cc(C(F)(F)C(F)F)nc(-c3ccccc3)n2)c1,32,-1,9.1*,-1
COc1ccccc1C1C2=C(N=C3SCC(=O)N31)c1ccccc1CC2 (stereo not drawn),3,1,3,3
Cc1ccc(S(=O)(=O)N2CCC(=O)N(C(COCc3cccc(C(F)(F)F)c3)Cc3ccccc3)CC2)cc1 (stereo not drawn),0,1,9.8*,-4
COc1ccc(NC(=O)c2csc(Cc3ccc(Cl)cc3)n2)cc1,3,0,11*,-19
COc1ccc(-c2noc(CSc3nc(-c4ccccc4)cc(=O)[nH]3)n2)cc1OC,0,0,1,52*
CN1C(=O)C(c2nnc(Nc3cccc4ccccc34)s2)C2CC1(C)Oc1ccccc12 (stereo not drawn),7,3,9.0*,-13
CC1Cc2ccccc2N1C(=O)CSc1nnnn1Cc1ccccc1 (stereo not drawn),9,0,8.7*,-8
CN(C)C(=O)c1cc(-c2ccccc2)no1,5,0,0,8
CCOC(=O)c1cnn(-c2ccccc2)c1-n1cccc1C(=O)C(=O)N(CC)CC,0,32,-1,3
CC(C)OC(=O)c1cn(-c2ccccc2)nc1-c1ccc2c(c1)OCCO2,68,1,11*,6
O=C(COC(=O)c1cccc(S(=O)(=O)N2CCN(c3ccccc3)CC2)c1)NCc1ccco1,0,0,3,13
